M5 PAM: CHRM5 positive allosteric modulation | CHO-K1 hM5, Fluo-8 calcium, ACh EC20 PAM; 0% = ACh EC20, 100% = ACh EC100 | 0.3% of 360,000 active | activation, % at 3 µM | AID 624038;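 active = activation above the run cutoff, the mean activation of all test compounds plus 3 SD, cut at about 18% in these data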
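System – CHO-K1 hM5 cells · Compound – 3 µM, single dose · Incubation – compound preincubation 140 s before EC20 acetylcholine addition · Technique – Fluo-8 calcium fluorescence · Measure – Max/basal fluorescence ratio as % of EC20–EC100 ACh window · Benchmarks – low control EC20 acetylcholine (0%), high control EC100 acetylcholine (100%) · Replication – singlicate, one well per test compound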
M4 antag: blocks acetylcholine activation of human M4 receptor; P08173; CHO-hM4 cells, ACh EC80, Fluo-8 calcium fluorescence; inhibition, % at 3 µM; 0.73% of 360,000 active; AID 624125;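 active = inhibition above its plate's cutoff, the mean inhibition of sample wells plus 3 SD, cut at about 27% in these data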;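 also: 0% = acetylcholine EC80 with DMSO and 100% = DMSO without agonist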
Target sequence (P08173 whole entry, looked up): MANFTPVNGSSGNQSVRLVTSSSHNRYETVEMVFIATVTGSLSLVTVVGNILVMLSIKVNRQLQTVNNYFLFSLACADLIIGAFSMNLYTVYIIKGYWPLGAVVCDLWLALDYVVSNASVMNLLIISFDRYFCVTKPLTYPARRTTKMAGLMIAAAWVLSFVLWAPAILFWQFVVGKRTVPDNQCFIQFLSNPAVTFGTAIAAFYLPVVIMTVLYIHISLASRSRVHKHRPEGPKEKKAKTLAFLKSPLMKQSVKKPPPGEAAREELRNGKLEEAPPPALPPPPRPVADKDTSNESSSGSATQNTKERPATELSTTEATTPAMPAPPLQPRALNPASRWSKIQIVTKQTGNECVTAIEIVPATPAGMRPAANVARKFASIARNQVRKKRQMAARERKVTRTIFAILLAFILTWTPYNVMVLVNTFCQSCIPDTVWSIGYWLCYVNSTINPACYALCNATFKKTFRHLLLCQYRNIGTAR
CHRM5 antagonist: antagonists of human muscarinic M5 receptor (CHRM5) | 0.59% of 360,000 active | P08912 | inhibition, % at 3 µM | CHO-hM5 cells, Fluo-8 calcium fluorescence, ACh EC80;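 active = inhibition above a per-plate cutoff, the mean of that plate's test compounds plus 3 SD, cut at about 27% in these data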;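 also: 0% = acetylcholine EC80 with DMSO and 100% = DMSO without agonist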
CHRM4 agonist: agonists of human muscarinic M4 receptor (CHRM4); CHO-K1 hM4/Gqi5, Fluo-8 calcium fluorescence; vehicle 0%, full acetylcholine response 100%; AID 624127; 0.14% of 360,000 active; activation, % at 3 µM;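 active = activation above the run mean over all test wells plus 3 SD, cut at about 32% in these data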;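 also: peak over basal fluorescence ratio per well then scaled between controls; 0% = DMSO wells and 100% = acetylcholine at EC100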
M4 PAM: potentiates acetylcholine response at human M4 receptor. CHO-K1 hM4/Gqi5, Fluo-8 calcium fluorescence, ACh EC20; 0% = ACh EC20, 100% = maximal ACh. activation, % at 3 µM. 0.4% of 360,000 active;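 active = activation above its plate's cutoff, the mean activation of sample wells plus 3 SD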
M5 ag: CHRM5 agonism in calcium assay; P08912; CHO-K1 hM5 cells, Fluo-8 calcium fluorescence; 0% DMSO wells, 100% maximal acetylcholine response; activation, % at 3 µM; 0.19% of 360,000 active; AID 624037;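 active = activation above the run's mean over test compounds plus 3 SD, cut at about 23% in these data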;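 also: signal is peak over basal fluorescence ratio across the kinetic read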
* hit, by the source's call. An excerpt weighted towards active compounds, which were near 1.8% of everything screened.

SMILES | M5 PAM | M4 antag | CHRM5 antagonist | CHRM4 agonist | M4 PAM | M5 ag
Cc1cccc(C)c1-c1ccc(CN2C(CC(C)C)C(=O)N(Cc3cn(CCO)nn3)CCS2(=O)=O)cc1 (stereo not given) | -12.5 | 28.3* | 10.6 | 28.6 | -13.3 | 2.7
O=C(Nc1ccc2c(c1)OCCO2)C(c1ccnc2ccccc12)N1CCN(c2ccc(C(F)(F)F)cn2)CC1 (stereo not given) | 15.0 | 0.0 | 7.7 | 2.6 | -2.2 | 13.9
Cc1sc2ncnc(N3CCN(CCOc4ccc(Cl)cc4)CC3)c2c1C | -25.1 | 11.3 | 32.2* | 12.1 | 0.2 | 2.9
CCN(Cc1ccncc1)C(=O)C(CO)c1ccccc1 (stereo not given) | -18.7 | 88.5* | 87.5* | 0.2 | -16.2 | -1.2
CCOc1cc(C(=O)N(C)Cc2cc3cc(OC)ccc3[nH]c2=O)cc(OCC)c1OCC | 2.8 | -1.9 | -4.5 | 1.4 | 29.7* | -0.5
CCCn1cnc2c(=O)oc3ccccc3c21 | 30.1* | -1.8 | -1.7 | 0.4 | 8.2 | -0.9
CCN(CC)CCOC(=O)C1(c2ccc([N+](=O)[O-])cc2)CCCC1 | -18.8 | 49.0* | 83.8* | 1.8 | -16.9 | -1.7
COC(=O)C[C@@H]1C[C@H]2c3cc(NC(=O)Nc4ccccc4F)ccc3O[C@H]2[C@H](CO)O1 | 2.2 | -1.2 | -0.2 | 1.9 | 0.2 | 2.1
COc1ccc(CN(C)C(=O)c2oc3ccccc3c2CSC)cc1F | -0.7 | -1.4 | 3.8 | 3.7 | -7.8 | -3.7
CN(C)CCCN1c2ccccc2Sc2ccccc21 | -19.6 | 51.5* | 90.3* | 6.9 | -17.1 | 0.5
O=C(Nc1ccc(Cl)cc1)Nc1nnc(CSCc2ccccc2)s1 | -0.3 | 3.6 | 2.5 | 2.6 | 29.1* | -0.6
Cc1ccc2nc(CNC(=O)C3CCC(=O)N(Cc4ccccc4F)C3)cn2c1 (stereo not given) | 1.0 | -3.8 | -2.8 | 1.4 | 1.1 | -5.7
COC(=O)c1csc(C2OC(CO)C(O)C2O)n1 (stereo not given) | 1.5 | -7.5 | 0.9 | -0.1 | 1.0 | 0.7
COc1cccc2c1OCC/C2=N\NC(=O)COc1ccccc1C | -3.9 | -2.1 | 3.5 | 3.9 | 23.3* | 0.8
COc1ccc(Cn2cc(Cn3c4ccccc4c(=O)n3C(C)C)nn2)cc1 | 2.8 | -5.2 | 9.6 | 0.1 | 14.0 | -1.3
COc1ccc(CNC(=O)O[C@H]2C[C@@H]3C(=O)N(c4ccccc4)C(=O)[C@@H]3[C@@H]3CN(S(=O)(=O)c4ccc(C)cc4)C[C@]23O)cc1OC | 6.2 | -3.0 | 0.6 | 0.2 | 2.9 | -1.8
CCCCCNCc1ccc(Cl)cc1 | -0.6 | -7.8 | 18.7 | 0.8 | 9.3 | -4.6
CC1CC(C)CN(c2ncc3c(n2)CC(c2ccc(Cl)cc2)CC3=O)C1 (stereo not given) | 38.6* | 6.4 | -6.0 | 1.0 | 6.9 | 5.9
CN1CCS/C1=C/C=C1\SC(=S)N(CC(=O)O)C1=O | -7.4 | 9.1 | 4.6 | 15.3 | -9.1 | 31.2*
COc1ccc(F)cc1CSc1nnnn1-c1ccc(O)cc1 | -5.1 | 15.2 | -1.2 | 5.6 | -6.7 | -1.1
CC(C)c1ccc(NC(=O)CSc2nc(=O)[nH]c3c2CCCC3)cc1 | 3.3 | -7.9 | -4.9 | 0.7 | 28.1* | 44.9*
O=C1c2cccc3c([N+](=O)[O-])ccc(c23)C(=O)N1c1nccs1 | -7.6 | 36.1* | 16.1 | -2.2 | -12.3 | -5.3
Cc1nc(CN2C(=O)C3(CCC3)ON=C2c2cccc(Cl)c2)cs1 | 0.3 | 6.7 | -1.9 | 0.4 | -2.2 | -4.0
COc1ccc(NC(=O)N2CCN(c3nc(-c4cccc(OC)c4)cs3)CC2)cc1 | -17.3 | 12.4 | 16.9 | 16.4 | -5.4 | 2.5
CCN1CCN(CC(=O)Nc2ccc3c(c2)OCO3)C(=O)C1=O | -2.0 | -36.3 | -1.1 | 1.7 | 5.7 | -1.4
CCCNC(=O)N1C2=NC(C(=O)OC)=C(C(=O)OC)[C@@H]3N(Cc4ccccc4)c4ccccc4[C@]23C[C@H]1CO | 20.1* | 7.2 | -8.6 | 0.2 | 10.3 | 6.8
O=Cc1ccccc1Oc1ccccc1 | 4.5 | 1.0 | -1.2 | 0.2 | 0.8 | 1.5
COc1cc(/C=C2\SC(=S)N(NC(=O)c3ccc(O)c(OC)c3)C2=O)ccc1O | -17.4 | 22.9 | 23.7 | 35.2* | -21.2 | 25.0*
